Results as given in ChEMBL document CHEMBL3804777, “Identification and Preclinical Pharmacology of BMS-986104: A Differentiated S1P1 Receptor Modulator in Clinical Trials” (ACS Med Chem Lett, 2016).
Active and inactive are the calls of the source. No cut-off for these calls is given here.

Experiments:
Blood [1] = test: Drug metabolism in BALB/c mouse blood assessed as formation of phosphate ester metabolite at 10 mg/kg administered through oral gavage after 24 hrs by LC/MS/MS analysis; assay type: ADME, organism-based; settings: in vivo
How it was run: (§1)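 Mouse PK study: alcohol prodrug given orally at 10 mg/kg, and formation of the phosphate metabolite in blood measured.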

[2] = Drug metabolism in BALB/c mouse whole blood assessed as whole blood phosphate area ratio at 10 uM after 4 hrs by LC/MS/MS analysis; assay type: ADME, tissue-based
How it was run: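 Mouse whole blood incubated with the amino-alcohol prodrug; phosphorylated product measured by LC/MS/MS after 4 h to give the relative extent of phosphate ester formation.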

Blood [3] = test: Drug metabolism in BALB/c mouse blood assessed as formation of phosphate ester metabolite at 10 mg/kg administered through oral gavage after 4 hrs by LC/MS/MS analysis; assay type: ADME, organism-based; settings: in vivo; how it was run: as §1
Mus musculus [4] = test: Reduction of blood lymphocyte level in BALB/c mouse at 1 mg/kg administered through oral gavage after 24 hrs by hematology analysis; assay type: functional; parameters: scale not given: the % may be the effect or the level left
How it was run: (§2)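 Mice given a single oral 1 mg/kg dose; circulating lymphocytes counted 24 h later as the pharmacodynamic marker.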

Mus musculus [5] = test: Reduction in blood lymphocyte level in BALB/c mouse at 1 mg/kg, po after 24 hrs by hematology analysis; assay type: functional, organism-based; how it was run: as §2
[6] = biological target: T1, Sphingosine 1-phosphate receptor 4 (Homo sapiens, UniProt O95977); test: Agonist activity at human S1P4 receptor by GTPgammaS binding assay; assay type: functional
T1 sequence (O95977 whole entry): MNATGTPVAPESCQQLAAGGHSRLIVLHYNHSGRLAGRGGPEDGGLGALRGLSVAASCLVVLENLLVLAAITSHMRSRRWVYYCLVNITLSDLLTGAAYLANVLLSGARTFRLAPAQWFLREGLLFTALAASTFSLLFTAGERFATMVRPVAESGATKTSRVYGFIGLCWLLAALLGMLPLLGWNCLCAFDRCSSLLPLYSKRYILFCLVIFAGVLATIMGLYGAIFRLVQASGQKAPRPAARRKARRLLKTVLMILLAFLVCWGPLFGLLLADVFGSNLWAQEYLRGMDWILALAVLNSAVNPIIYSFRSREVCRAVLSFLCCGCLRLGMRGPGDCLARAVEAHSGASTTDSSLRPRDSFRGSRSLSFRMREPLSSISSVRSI

Heart [7] = test: Toxicity in guinea pig heart assessed as reduction in ventricular rate at 1 nM after 10 mins by ECG analysis; assay type: tissue-based, Cavia porcellus, Cardiac ventricle; settings: 0.001 µM
How it was run: (§3)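 Isolated guinea pig hearts perfused with the phosphate at the stated concentrations; ventricular rate and atrioventricular conduction (third-degree AV block) monitored.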

Heart [8] = test: Toxicity in guinea pig heart assessed as third degree AV block at 1 nM after 10 mins by ECG analysis; assay type: tissue-based, Cavia porcellus; settings: 0.001 µM; how it was run: as §3
[9] = Toxicity in human-inducible pluripotent stem cell-derived Cardiomyocyte assessed as reduction in cardiomyocyte beating after 2 hrs; settings: cardiac muscle cell
How it was run: (§4)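 Cultured human iPSC-derived cardiomyocytes expressing S1P1 and S1P3, exposed to a range of concentrations of the phosphate; beating rate measured and the no-effect concentration determined.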

[10] = Toxicity in human-inducible pluripotent stem cell-derived Cardiomyocyte assessed as reduction in cardiomyocyte beating at 0.1 nM after 2 hrs; settings: cardiac muscle cell, 0.0001 µM; how it was run: as §4
[11] = Toxicity in human-inducible pluripotent stem cell-derived Cardiomyocyte assessed as reduction in cardiomyocyte beating at 1 nM after 2 hrs; parameters: scale not given: the % may be the effect or the level left; settings: cardiac muscle cell, 0.001 µM; how it was run: as §4
Mus musculus [12] = test: Reduction of blood lymphocyte level in BALB/c mouse administered through oral gavage after 24 hrs by hematology analysis; assay type: functional, organism-based; settings: for ED50: po
[13] = biological target: T2, Sphingosine 1-phosphate receptor 1 (Homo sapiens, UniProt P21453); test: Agonist activity at human S1P1 receptor expressed in CHO cells assessed as cAMP accumulation after 30 mins by HTRF analysis; assay type: functional, cell-based
T2 sequence (P21453 whole entry): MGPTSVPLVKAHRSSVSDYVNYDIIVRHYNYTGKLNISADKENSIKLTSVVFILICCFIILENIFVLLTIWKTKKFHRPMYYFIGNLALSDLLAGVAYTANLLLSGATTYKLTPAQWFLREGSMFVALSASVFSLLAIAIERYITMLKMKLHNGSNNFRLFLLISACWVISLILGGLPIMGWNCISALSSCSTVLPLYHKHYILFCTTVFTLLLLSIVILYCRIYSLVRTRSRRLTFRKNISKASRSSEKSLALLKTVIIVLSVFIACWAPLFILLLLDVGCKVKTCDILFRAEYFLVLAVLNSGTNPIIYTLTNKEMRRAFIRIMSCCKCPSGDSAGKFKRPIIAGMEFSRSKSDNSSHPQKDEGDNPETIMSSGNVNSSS

[14] = biological target: T2, Sphingosine 1-phosphate receptor 1; test: Agonist activity at human S1P1 receptor expressed in CHO cells assessed as ERK phosphorylation after 7 mins by alphaLISA; assay type: cell-based
[15] = biological target: T2, Sphingosine 1-phosphate receptor 1; test: Agonist activity at human S1P1 receptor expressed in CHO cells co-expressing GFP assessed as cellular internalization after 45 mins by Hoechst assay; assay type: cell-based
[16] = biological target: T3, Sphingosine 1-phosphate receptor 3 (Homo sapiens, UniProt Q99500); test: Antagonist activity at human S1P3 receptor by GTPgammaS binding assay; assay type: functional
T3 sequence (Q99500 whole entry): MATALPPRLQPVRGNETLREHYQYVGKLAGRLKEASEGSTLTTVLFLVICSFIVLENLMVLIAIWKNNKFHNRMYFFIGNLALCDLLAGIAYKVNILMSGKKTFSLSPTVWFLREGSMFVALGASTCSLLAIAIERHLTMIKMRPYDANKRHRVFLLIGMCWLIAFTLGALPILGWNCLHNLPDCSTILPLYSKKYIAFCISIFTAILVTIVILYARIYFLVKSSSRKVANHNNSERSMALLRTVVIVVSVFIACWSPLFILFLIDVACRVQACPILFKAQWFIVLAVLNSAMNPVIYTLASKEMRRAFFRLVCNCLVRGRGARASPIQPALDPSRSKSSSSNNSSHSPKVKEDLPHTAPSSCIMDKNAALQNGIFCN

[17] = biological target: T3, Sphingosine 1-phosphate receptor 3; test: Agonist activity at human S1P3 receptor by GTPgammaS binding assay; assay type: functional
[18] = biological target: Sphingosine 1-phosphate receptor 5 (Homo sapiens, UniProt Q9H228); test: Agonist activity at human S1P5 receptor by GTPgammaS binding assay; assay type: functional
Sequence of Sphingosine 1-phosphate receptor 5 (Q9H228 whole entry): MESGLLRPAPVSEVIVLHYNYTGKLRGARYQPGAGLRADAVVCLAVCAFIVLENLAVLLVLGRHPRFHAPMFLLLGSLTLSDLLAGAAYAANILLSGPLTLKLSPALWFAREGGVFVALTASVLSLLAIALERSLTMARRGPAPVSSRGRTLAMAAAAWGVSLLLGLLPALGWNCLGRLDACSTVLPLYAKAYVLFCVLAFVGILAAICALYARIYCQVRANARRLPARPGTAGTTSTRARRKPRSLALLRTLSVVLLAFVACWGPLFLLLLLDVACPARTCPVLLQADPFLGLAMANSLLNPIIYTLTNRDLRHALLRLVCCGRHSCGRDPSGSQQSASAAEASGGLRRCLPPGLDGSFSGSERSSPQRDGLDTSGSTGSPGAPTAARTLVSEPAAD

Heart [19] = test: Toxicity in guinea pig heart assessed as reduction in ventricular rate at 100 nM after 10 mins by ECG analysis; assay type: tissue-based, Cavia porcellus, Cardiac ventricle; settings: 0.1 µM; how it was run: as §3
Heart [20] = test: Toxicity in guinea pig heart assessed as third degree AV block at 100 nM after 10 mins by ECG analysis; assay type: tissue-based, Cavia porcellus; settings: 0.1 µM; how it was run: as §3
Heart [21] = test: Toxicity in guinea pig heart assessed as reduction in ventricular rate at 1000 nM after 10 mins by ECG analysis; assay type: tissue-based, Cavia porcellus, Cardiac ventricle; settings: 1 µM; how it was run: as §3
Heart [22] = test: Toxicity in guinea pig heart assessed as third degree AV block at 1000 nM after 10 mins by ECG analysis; assay type: tissue-based, Cavia porcellus; settings: 1 µM; how it was run: as §3

CCCCCCC1CCc2cc(C3CCC(N)(CO)C3)ccc2C1 (stereo in doubt; 3a)
Drug metabolism (Blood [1]): 14 nM
Ratio [2]: 0.07
Drug metabolism (Blood [3]): < 9.8 nM
Activity (Mus musculus [4]): 12%

CCCCCCC1CCc2cc(C3CCC(N)(CO)C3)ccc2C1 (stereo in doubt; 3b)
Activity (Mus musculus [5]): Active

CCCCCCC1CCc2cc(C3CCC(N)(CO)C3)ccc2C1 (stereo in doubt; 3e)
Ratio [2]: 0.03

CCCCCCC1CCc2cc(C3CCC(N)(CO)C3)ccc2C1 (stereo in doubt; 3g)
Ratio [2]: 0.02

CCCCCCCCc1ccc(CCC(N)(CO)COP(=O)(O)O)cc1 (centres undefined)
EC50 [6]: 0.09 nM
Activity (Heart [7]): 32 bpm
Activity (Heart [8]): Toxic
Activity [9]: Dose-dependent effect
Activity [10]: Non-toxic
Activity [11]: 35%
EC50 (Mus musculus [12]): 5.6 nM
ED50 (Mus musculus [12]): 0.017 mg/kg

CCCCCC[C@@H]1CCc2cc([C@H]3CC[C@](N)(COP(=O)(O)O)C3)ccc2C1
EC50 [13]: 0.006 nM
EC50 [14]: 8.16 nM
EC50 [15]: 0.114 nM
IC50 [16]: > 1000 nM
EC50 [17]: > 1000 nM
EC50 [6]: 10.5 nM
EC50 [18]: 10.7 nM
Activity (Heart [19]): Non-toxic
Activity (Heart [20]): Non-toxic
Activity (Heart [21]): Toxic
Activity (Heart [22]): Toxic
Activity [11]: Non-toxic
EC50 (Mus musculus [12]): 7.9 nM
ED50 (Mus musculus [12]): 0.12 mg/kg
